# Screens deposited in PubChem by several laboratories.
# HKDC1 inhibitor: inhibitors of human hexokinase HKDC1. Q2TB90. inhibition, % at 20 µM. 340,000 tested, 0.16% active. recombinant HKDC1, G6PDH/diaphorase resazurin coupled fluorescence;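 active means inhibition above about 35% when tested at 20 µM, limit read from the data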;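 further: plate controls were DMSO wells with enzyme for no effect and DMSO wells lacking enzyme for full effect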
# Target sequence (Q2TB90 whole entry, looked up): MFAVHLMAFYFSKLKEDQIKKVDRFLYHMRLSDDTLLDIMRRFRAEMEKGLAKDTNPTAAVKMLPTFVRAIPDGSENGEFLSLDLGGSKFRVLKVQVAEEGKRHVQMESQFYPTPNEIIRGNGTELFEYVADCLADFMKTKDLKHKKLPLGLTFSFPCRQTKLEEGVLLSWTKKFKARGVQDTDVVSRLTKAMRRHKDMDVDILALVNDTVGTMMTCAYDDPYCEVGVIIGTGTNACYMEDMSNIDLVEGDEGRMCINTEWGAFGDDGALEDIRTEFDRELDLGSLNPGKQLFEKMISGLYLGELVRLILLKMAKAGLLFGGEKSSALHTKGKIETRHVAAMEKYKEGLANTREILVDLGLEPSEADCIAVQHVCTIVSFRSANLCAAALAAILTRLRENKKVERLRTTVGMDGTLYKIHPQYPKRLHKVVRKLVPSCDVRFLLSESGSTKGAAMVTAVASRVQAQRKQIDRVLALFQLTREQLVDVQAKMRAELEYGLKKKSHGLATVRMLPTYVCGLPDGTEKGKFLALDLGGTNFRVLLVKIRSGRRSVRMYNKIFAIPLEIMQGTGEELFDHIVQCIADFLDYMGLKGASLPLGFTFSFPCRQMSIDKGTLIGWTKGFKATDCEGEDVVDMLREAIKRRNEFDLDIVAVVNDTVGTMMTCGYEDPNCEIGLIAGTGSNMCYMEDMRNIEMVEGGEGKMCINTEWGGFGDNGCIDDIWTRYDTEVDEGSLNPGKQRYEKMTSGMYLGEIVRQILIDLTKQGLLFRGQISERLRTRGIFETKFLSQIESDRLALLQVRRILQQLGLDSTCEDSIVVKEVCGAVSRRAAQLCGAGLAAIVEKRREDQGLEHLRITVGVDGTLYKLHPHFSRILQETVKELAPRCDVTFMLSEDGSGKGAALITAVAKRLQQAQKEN
#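 Material: recombinant HKDC1 hexokinase; Amount: HKDC1 at 5 µg/mL; Medium: Tris pH 8.0 buffer with MgCl2, Tween-20, BSA, BME; Schedule: 90 min reaction incubation at room temperature, dark; Technique: coupled resazurin fluorescence, excitation 525 nm, emission 613 nm.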
# PAD4 FP inh: inhibitors of human PAD4. AID 485272. inhibition, % at 6.36 µM. 330,000 tested, 0.41% active. recombinant PAD4, RCA probe fluorescence polarization;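 active means percent inhibition above a cutoff equal to the mean of all tested compounds plus 3 SD, cut at about 15% in these data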;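 further: 0% = PAD4 with RCA probe and DMSO and 100% = probe without PAD4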
# TDP2 inh: TDP2 (human) inhibition, absorbance primary screen | recombinant TDP2, T5PNP hydrolysis, p-nitrophenol absorbance 415 nm | AID 720702 | 370,000 tested, 0.34% active | inhibition, % at 12.8 µM | O95551;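 active means inhibition above the mean of all tested compounds plus 3 SD, set per campaign, cut at about 25% in these data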;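 further: 0% = DMSO with enzyme and 100% = buffer with substrate but no TDP2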
#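 test system = human TDP2 enzyme | input = TDP2 enzyme at 120 nM final | medium = 50 mM Tris-HCl pH 7.5 with Mg2+, KCl, DTT, BSA | also added = T5PNP substrate, 5 mM | times = 2 h at 37 °C | technique = epi absorbance | benchmarks = high control without enzyme, low control DMSO plus TDP2 | replication = each compound tested once, singlicate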
# CTSL1 counter: counter-screen for PFM18AAP inhibitors: inhibitors of F. hepatica cathepsin L1. inhibition, % at 5.96 µM. 300,000 tested, 0.49% active. recombinant F. hepatica cathepsin L1, Z-Leu-Arg-MCA fluorescence;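 active means inhibition above the mean of all tested compounds plus 3 SD, set per screening campaign, cut at about 17% in these data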;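 further: 0% = plate median of test compound wells and 100% = 1 µM Z-Phe-Ala-diazomethylketone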
# UCH37 DUB inh: blocks the human deubiquitinase UCH37; Q9Y5K5; purified proteasome/UCH37, Ub-AMC cleavage fluorescence; inhibition, % (concentration not given with the values); 330,000 tested, 0.33% active; AID 588478;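 active means mean inhibition over replicate wells above about 20%, limit read from the data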;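 further: 0% = compound-free wells with enzyme and 100% = wells lacking proteasome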
#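 Assay system: Proteasome-bound UCH37. Buffer or medium: pH 7.4 Tris-HCl (50 mM) with ovalbumin, ATP-MgCl2, DTT. Incubation: 30 min preincubation with enzyme, 25 min cleavage at room temperature. Measured by: fluorescence, ex 355 nm, em 460 nm. Read-out basis: percent inhibition. Control set: wells without proteasome as full block, compound-free enzyme plus substrate as uninhibited.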
# GSTO1 counter: counter-screen for RBBP9 inhibitors: inhibitors of human GSTO1; P78417; recombinant GSTO1, activity-based probe fluorescence polarization; inhibition, % at 5.96 µM; 300,000 tested, 1.1% active;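 active means inhibition above the campaign mean inhibition plus 3 SD, cut at about 35% in these data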;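 further: 0% = GSTO1-1 with DMSO and 100% = wells lacking GSTO1-1 enzyme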
# TDP2 confirm: human TDP2 inhibition, confirmation. 1,100 tested, 22% active. AID 743263. recombinant human TDP2, absorbance read-out. shares compounds with TDP2 inh. inhibition, % at 12.8 µM; in the data active means inhibition above about 25%;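 further: 0% = vehicle with enzyme and 100% = no enzyme buffer only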
# Active calls of the source: *; i = inactive; nt = no result shown. In the library only some 1.6% were active in any assay of this set; here they are far more common.
SMILES,HKDC1 inhibitor,PAD4 FP inh,TDP2 inh,CTSL1 counter,UCH37 DUB inh,GSTO1 counter,TDP2 confirm
CC1(C)c2ccccc2N2CC(=O)NC21/C=C/c1ccco1 (centres undefined),-1,-12,3,0,-4,3,nt
CCCCN(CCCC)c1ccc(C(=O)c2ccccc2C(=O)O)c(O)c1,2,6,-4,4,13,10,nt
CSc1ccc(/C=N\Nc2nncn2N)cc1,0,42*,64*,2,nt,14,6
CC(=NNC(=O)c1ccccn1)c1ccc(C(=O)O)s1,nt,nt,nt,nt,12,nt,nt
Nc1c(C(=O)NN=Cc2ccc([N+](=O)[O-])cc2)sc2nnc(-c3ccccc3)c(-c3ccccc3)c12,nt,nt,nt,nt,7,nt,nt
O=C(NN=C/C=C/c1ccccc1[N+](=O)[O-])c1ccncc1,nt,nt,nt,nt,9,nt,nt
CCOC(=O)C(=O)C1=CN(Cc2ccccc2)C=C(C#N)C1,3,-12,27*,0,-4,25,11
CN1CCN(C2=C(NS(=O)(=O)c3cccs3)C(=O)c3ccccc3C2=O)CC1,11,-14,20,-4,9,17,nt
CN(C)c1ccc(C=NNC(=O)CCC(=O)NCc2ccccc2)cc1,nt,nt,nt,nt,-207,nt,nt
Cc1ccc2cc(C=NNC(=O)CN3CCCCC3)c(Cl)nc2c1,nt,nt,nt,nt,3,nt,nt
COC(=O)CSc1nnc(-c2sc3ccccc3c2Cl)o1,4,-3,6,2,-3,1,nt
CCN(CCCNS(=O)(=O)c1cc(-c2cc(C)no2)ccc1C)Cc1ccccc1,1,-3,47*,-1,nt,-8,-1
CCCSc1ccc(-c2nn(-c3ccccc3)cc2/C=C(/C#N)C(=O)NCCCOC)cc1,5,6,3,4,i,7,nt
COc1cc(C(C)=O)ccc1OCc1cc(C(=O)N2CCSCC2)no1,-2,-2,6,3,0,5,nt
Cc1ccc(OCCN2CCCC2)cc1,-3,0,25*,1,4,-2,11
COC(=O)[C@]1(C)N[C@H](CN(C)C(=O)Nc2ccc(OC)cc2)[C@@H]2C(=O)N(C)C(=O)[C@@H]21,0,-3,48*,nt,5,nt,6
Cc1cc(C)c(C#N)c(SCC(=O)N(CCC#N)c2ccc3c(c2)OCCO3)n1,-8,nt,25*,nt,6,nt,1
CC(=NO)c1c(O)c(C)c(-c2ccccc2)n(-c2ccccc2)c1=O,nt,nt,nt,nt,5,nt,nt
Cc1ccc(Sc2ccc([N+](=O)[O-])cc2[N+](=O)[O-])nc1,-3,1,0,-4,8,13,nt
O=C(CN(c1ccccn1)S(=O)(=O)c1ccccc1)NN=Cc1cccc([N+](=O)[O-])c1,nt,nt,nt,nt,1,nt,nt
CCNC(=S)NNC(=O)c1ccc(OC)cc1,-3,-8,65*,2,2,1,3
CCc1ccc(NC(=O)Nc2cc(C(=O)NCC3CCCO3)ccc2N2CC3CC(C2)c2cccc(=O)n2C3)cc1 (centres undefined),-3,0,25*,1,3,1,2
NC(=O)c1cc2ccccc2o/c1=N\NC(=O)c1ccncc1,-2,-1,32*,2,nt,19,0
Cc1ccc(N(CC(=O)NC2CCCCC2)S(=O)(=O)c2c(C)noc2C)cc1,2,4,29*,-1,5,4,-3
CCCCCNC(=O)C(C1CC1)n1c(=O)c(-c2ccco2)nc2ccccc21 (centres undefined),nt,nt,54*,nt,nt,nt,-6
SMILES,HKDC1 inhibitor,PAD4 FP inh,TDP2 inh,CTSL1 counter,UCH37 DUB inh,GSTO1 counter,TDP2 confirm
O=C1NC(=O)/C(=C/c2ccccc2OCc2ccccc2)S1,6,-6,25*,0,-12,-9,12
O=C(NN=Cc1ccc2c(c1)OCO2)c1cc(-c2ccco2)nc2ccccc12,nt,nt,nt,nt,-64,nt,nt
O=C1CC(c2ccccc2)=NN1c1ccccc1,3,nt,65*,nt,-3,nt,12
CN(C)c1cccc(C(=O)OCC(=O)N(Cc2ccccc2)C2CCS(=O)(=O)C2)c1 (centres undefined),-4,0,38*,-3,-24,2,-11
O=C(c1cccc(S(=O)(=O)N2CCN(c3ccccc3)CC2)c1)N1CCN(c2ccccc2O)CC1,7,-2,29*,3,3,11,6
N#Cc1c(SCC(=O)Nc2ccc(C(F)(F)F)cc2)sc2c(O)cc(=O)[nH]c12,-7,0,3,3,3,15,nt
COc1ccc2nc(NC(=O)CSc3ccccc3)sc2c1,-3,-2,26*,3,0,-2,5
